Experimental data from ChEMBL document CHEMBL3627607, “A Novel Pyrazolopyridine with in Vivo Activity in Plasmodium berghei- and Plasmodium falciparum-Infected Mouse Models from Structure-Activity Relationship Studies around the Core of Recently Identified Antimalarial Imidazopyridazines” (J Med Chem, 2015).
The source made the active and inactive calls. The calls are words filed in the database; no cut-off is given here.

How the values were obtained:
[1] = Tmax in Plasmodium falciparum 3D7 infected in non-myelodepleted NOD-SCID IL2Rgammanull mouse engrafted with human erythrocytes at 0.5 mg/kg, po; format: ADME, organism-based; settings: in vivo
In short: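 Humanized NSG mice infected with P. falciparum received one oral dose per day for 4 consecutive days. Blood was sampled for exposure, with levels of both parent and its main active metabolite measured. Tmax was taken from the blood concentration–time profile after oral dosing.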

Liver microsome [2] = assay: Metabolic stability of the compound in human liver microsomes assessed as compound remaining at 0.1 uM after 30 mins by LC-MS/MS analysis; format: ADME; settings: 0.5 h
[3] = Cmax in Plasmodium falciparum 3D7 infected in non-myelodepleted NOD-SCID IL2Rgammanull mouse engrafted with human erythrocytes at 30 mg/kg, po; format: ADME, organism-based; design: dose 30 mg/kg, route oral; settings: in vivo
In short: (§1)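 Engrafted NSG (scid IL2Rgc null) mice infected with P. falciparum were given one oral dose per day for four days. Blood was sampled to measure parent and its sulfone metabolite.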

Blood [4] = assay: Drug metabolism in mouse assessed as 5-(3-(Cyclopropylsulfonyl)phenyl)-3-(4-(methylsulfonyl)-phenyl)pyrazolo[1,5-a]pyridine level in blood at 50 mg/kg, po after 24 hrs; format: ADME, organism-based; settings: in vivo
In short: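 Snapshot whole-blood levels of parent and its sulfone metabolite at 1, 4 and 24 h after the first 50 mg/kg oral dose. Samples came from the P. berghei-infected efficacy mice, dosed in HPMC suspension vehicle.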

Rattus norvegicus = assay: Volume of distribution in rat at 5 mg/kg, iv; format: ADME, organism-based; settings: in vivo
Plasmodium berghei [5] = assay: Antiplasmodial activity against Plasmodium berghei ANKA expressing GFP infected in mouse assessed as reduction of parasitemia level at 3 mg/kg, po qd for 4 days measured on day 4 post last dose by flow cytometric analysis relative to control; format: functional; design: scale not given: the % may be the effect or the level left
In short: (§2)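 Mice (n = 3) infected with GFP-transfected P. berghei ANKA. Test agents were suspended in HPMC vehicle (0.5% w/v hydroxypropylmethylcellulose, 0.5% v/v benzyl alcohol, 0.4% v/v Tween 80, 0.9% w/v NaCl in water). Dosed orally at 4, 24, 48 and 72 h post-infection. Parasitemia read by flow cytometry on day 4 (96 h), detection limit 0.1%. Activity = control-minus-treated mean % parasitemia, relative to control.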

[6] = Cmax in Plasmodium falciparum 3D7 infected in non-myelodepleted NOD-SCID IL2Rgammanull mouse engrafted with human erythrocytes at 10 mg/kg, po; format: ADME, organism-based; design: dose 10 mg/kg, route oral; settings: in vivo; in short: as §1
Plasmodium berghei [7] = assay: Antiplasmodial activity against Plasmodium berghei ANKA expressing GFP infected in mouse assessed as mouse cured from disease at 50 mg/kg, po qd for 4 days; format: functional, organism-based
[8] = Half life in rat at 15 mg/kg, po; format: ADME, organism-based; settings: in vivo
Plasmodium berghei [9] = assay: Antiplasmodial activity against Plasmodium berghei ANKA expressing GFP infected in mouse assessed as reduction of parasitemia level at 10 mg/kg, po qd for 4 days measured on day 4 post last dose by flow cytometric analysis relative to control; format: functional; design: scale not given: the % may be the effect or the level left; in short: as §2
[10] = AUC (0 to 2 hrs) in Plasmodium falciparum 3D7 infected in non-myelodepleted NOD-SCID IL2Rgammanull mouse engrafted with human erythrocytes at 0.1 mg/kg, po; format: ADME, organism-based; design: time < 2 hr, dose 0.1 mg/kg, route oral; settings: in vivo; in short: as §1
Liver microsome [11] = assay: Metabolic stability of the compound in rat liver microsomes assessed as compound remaining at 0.1 uM after 30 mins by LC-MS/MS analysis; format: ADME; settings: 0.5 h
Blood [12] = assay: Drug metabolism in rat blood assessed as metabolite formation from sulfone oxidation on pyridine core and phenyl ring at 20 mg/kg, po and 5 mg/kg, iv by LC-MS/MS analysis; format: ADME, organism-based; settings: in vivo
In short: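 Metabolites identified by LC-ESI-MS/MS in blood samples from the rat PK study (oral and intravenous dosing).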

[13] = Cmax in Plasmodium falciparum 3D7 infected in non-myelodepleted NOD-SCID IL2Rgammanull mouse engrafted with human erythrocytes at 1.5 mg/kg, po; format: ADME, organism-based; design: dose 1.5 mg/kg, route oral; settings: in vivo; in short: as §1

In the case of `C[S+]([O-])c1ccc(-c2cnn3ccc(-c4cccc(S(=O)(=O)C5CC5)c4)cc23)cc1` (centres undefined), the Tmax [1] is reported as 15 min, the Stability (Liver microsome [2]) is reported as “Stable” and the Cmax [3] is reported as 226 ng/mL. The Drug metabolism (Blood [4]) was 3.1 µM, the Vd (Rattus norvegicus) was 6.8 L/kg and the Activity (Plasmodium berghei [5]) was 75%. For the same compound, the Cmax [6] was 50 ng/mL, the Activity (Plasmodium berghei [7]) was “Active” and the half-life [8] was 60 min. For the same compound, the Activity (Plasmodium berghei [9]) was 99.9%, the AUC(0-t) at 2 h [10] was 2.1 ng·h/mL and the Stability (Liver microsome [11]) was “Stable”. The Drug metabolism (Blood [12]) was “metabolite_detected” and the Cmax [13] was 30 ng/mL.
